Source: ChEMBL document CHEMBL2010768, “Optimization of Potent Inhibitors of P. falciparum Dihydroorotate Dehydrogenase for the Treatment of Malaria” (ACS Med Chem Lett, 2011)
pIC50: −log10 of the molar value. The source made the active and inactive calls. The rule behind the calls is not given here.

Columns and labels:
[1] = molecular target: Dihydroorotate dehydrogenase (quinone), mitochondrial (Homo sapiens, UniProt Q02127); experiment: Inhibition of human DHODH after 20 mins by 2,6-dichloroindophenol-reduction based assay
Dihydroorotate dehydrogenase (quinone), mitochondrial, sequence (Q02127 whole entry): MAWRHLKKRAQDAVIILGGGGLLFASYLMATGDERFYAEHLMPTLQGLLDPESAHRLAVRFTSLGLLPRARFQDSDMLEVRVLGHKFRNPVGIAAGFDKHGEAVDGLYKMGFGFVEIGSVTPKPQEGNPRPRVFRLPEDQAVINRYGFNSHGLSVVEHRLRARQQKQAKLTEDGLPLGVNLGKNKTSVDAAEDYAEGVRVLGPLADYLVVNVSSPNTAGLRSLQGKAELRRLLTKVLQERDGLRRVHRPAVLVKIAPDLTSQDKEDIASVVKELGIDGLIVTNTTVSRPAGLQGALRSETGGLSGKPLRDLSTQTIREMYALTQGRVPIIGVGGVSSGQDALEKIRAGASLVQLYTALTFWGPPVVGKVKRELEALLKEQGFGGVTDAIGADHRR

[2] = Cytotoxicity against human RPTEC after 4 days by alamar blue assay; assay type: cell-based; settings: RPTEC cells, read-out: LC50
[3] = molecular target: T1, Dihydroorotate dehydrogenase (Plasmodium falciparum, UniProt Q54A96); experiment: Inhibition of Plasmodium falciparum DHODH after 20 mins by 2,6-dichloroindophenol-reduction based assay
T1 sequence (Q54A96 whole entry): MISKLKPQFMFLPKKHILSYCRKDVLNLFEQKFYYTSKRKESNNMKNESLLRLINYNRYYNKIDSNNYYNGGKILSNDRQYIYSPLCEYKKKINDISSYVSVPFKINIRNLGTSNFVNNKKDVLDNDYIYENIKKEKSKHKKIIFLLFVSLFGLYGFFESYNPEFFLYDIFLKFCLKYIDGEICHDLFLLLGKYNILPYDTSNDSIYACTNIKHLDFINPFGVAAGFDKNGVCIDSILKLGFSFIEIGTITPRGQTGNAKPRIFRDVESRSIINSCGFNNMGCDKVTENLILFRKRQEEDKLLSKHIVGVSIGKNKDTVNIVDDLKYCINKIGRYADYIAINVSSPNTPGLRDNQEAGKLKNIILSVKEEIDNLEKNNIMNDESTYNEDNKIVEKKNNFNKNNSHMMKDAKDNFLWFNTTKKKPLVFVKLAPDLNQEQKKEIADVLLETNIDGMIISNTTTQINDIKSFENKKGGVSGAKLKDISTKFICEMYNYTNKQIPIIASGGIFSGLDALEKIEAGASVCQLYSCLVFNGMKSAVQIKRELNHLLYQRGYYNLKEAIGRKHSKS

Plasmodium falciparum [4] = experiment: Antiplasmodial activity against Plasmodium falciparum 3D7 infected in […] after 72 hrs by SYBR green assay; assay type: functional, organism-based; settings: 3D7, 72 h
Plasmodium falciparum [5] = experiment: Antiplasmodial activity against Plasmodium falciparum Dd2 infected in […] after 72 hrs by SYBR green assay; assay type: functional, organism-based; settings: Dd2, 72 h
[6] = Clearance in mouse liver microsomes by LC-MS/MS analysis; assay type: ADME, Microsome
Outline: (§1)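 Liver microsome incubation. Predicted clearance is derived from a well-stirred model corrected for microsomal and protein binding.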

[7] = Clearance in human liver microsomes by LC-MS/MS analysis; assay type: ADME, Microsome; outline: as §1
Cytochrome P450 2D6 = Cytochrome P450 2D6 (Homo sapiens, UniProt P10635); experiment: Inhibition of human CYP2D6 using bufuralol as substrate after 10 mins by LC-MS/MS analysis; assay type: ADME
Cytochrome P450 2D6, sequence (P10635 whole entry): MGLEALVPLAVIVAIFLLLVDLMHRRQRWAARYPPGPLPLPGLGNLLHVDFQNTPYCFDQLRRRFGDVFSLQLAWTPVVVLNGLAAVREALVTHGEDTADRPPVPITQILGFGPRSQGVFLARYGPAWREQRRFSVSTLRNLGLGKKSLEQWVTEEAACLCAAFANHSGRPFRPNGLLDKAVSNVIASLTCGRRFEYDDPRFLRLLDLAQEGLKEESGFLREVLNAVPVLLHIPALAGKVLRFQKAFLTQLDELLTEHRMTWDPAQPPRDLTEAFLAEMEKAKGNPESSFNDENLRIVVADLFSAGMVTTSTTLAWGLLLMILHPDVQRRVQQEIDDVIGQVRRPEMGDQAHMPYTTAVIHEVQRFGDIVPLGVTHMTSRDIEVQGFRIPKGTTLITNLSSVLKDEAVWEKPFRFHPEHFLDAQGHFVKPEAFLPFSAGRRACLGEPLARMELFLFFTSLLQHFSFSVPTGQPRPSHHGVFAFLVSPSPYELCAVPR

Cytochrome P450 1A2 = molecular target: T2, Cytochrome P450 1A2 (Homo sapiens, UniProt P05177); experiment: Inhibition of human CYP1A2 using phenacetin as substrate after 10 mins by LC-MS/MS analysis; assay type: ADME; settings: human, 10 min
T2 sequence (P05177 whole entry): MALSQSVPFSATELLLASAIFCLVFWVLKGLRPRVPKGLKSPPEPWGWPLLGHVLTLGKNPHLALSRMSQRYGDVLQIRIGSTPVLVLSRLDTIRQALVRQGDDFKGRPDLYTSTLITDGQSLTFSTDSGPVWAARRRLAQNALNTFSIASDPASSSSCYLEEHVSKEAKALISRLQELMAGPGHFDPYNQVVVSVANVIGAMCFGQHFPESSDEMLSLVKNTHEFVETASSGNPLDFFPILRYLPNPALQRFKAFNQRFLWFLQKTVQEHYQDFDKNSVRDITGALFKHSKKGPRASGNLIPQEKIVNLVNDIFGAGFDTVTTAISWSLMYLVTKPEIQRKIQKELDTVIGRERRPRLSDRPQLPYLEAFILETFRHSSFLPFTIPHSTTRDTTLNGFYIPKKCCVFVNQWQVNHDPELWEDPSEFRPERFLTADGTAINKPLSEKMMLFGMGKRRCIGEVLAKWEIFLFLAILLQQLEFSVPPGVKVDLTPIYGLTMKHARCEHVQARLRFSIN

Cytochrome P450 2C19 = Cytochrome P450 2C19 (Homo sapiens, UniProt P33261); experiment: Inhibition of human CYP2C19 using S-mephenytoin as substrate after 45 mins by LC-MS/MS analysis; assay type: ADME; settings: human, 0.75 h
Cytochrome P450 2C19, sequence (P33261 whole entry): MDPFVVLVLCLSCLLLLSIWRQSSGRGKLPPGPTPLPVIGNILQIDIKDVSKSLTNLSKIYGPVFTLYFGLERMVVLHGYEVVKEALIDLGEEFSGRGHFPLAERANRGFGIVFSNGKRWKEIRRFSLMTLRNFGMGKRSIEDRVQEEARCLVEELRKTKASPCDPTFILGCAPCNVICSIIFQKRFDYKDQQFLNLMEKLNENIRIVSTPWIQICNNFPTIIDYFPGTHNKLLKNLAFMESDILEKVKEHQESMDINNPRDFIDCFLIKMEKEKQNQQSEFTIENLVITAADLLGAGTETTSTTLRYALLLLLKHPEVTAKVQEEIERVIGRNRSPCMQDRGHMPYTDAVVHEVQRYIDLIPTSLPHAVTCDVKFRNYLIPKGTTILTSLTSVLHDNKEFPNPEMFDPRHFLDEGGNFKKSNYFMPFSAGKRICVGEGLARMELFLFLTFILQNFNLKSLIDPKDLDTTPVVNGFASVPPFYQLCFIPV

Cytochrome P450 3A4 = Cytochrome P450 3A4 (Homo sapiens, UniProt P08684); experiment: Inhibition of human CYP3A4 using midazolam as substrate after 5 mins by LC-MS/MS analysis; assay type: ADME; settings: human, 5 min
Cytochrome P450 3A4, sequence (P08684 whole entry): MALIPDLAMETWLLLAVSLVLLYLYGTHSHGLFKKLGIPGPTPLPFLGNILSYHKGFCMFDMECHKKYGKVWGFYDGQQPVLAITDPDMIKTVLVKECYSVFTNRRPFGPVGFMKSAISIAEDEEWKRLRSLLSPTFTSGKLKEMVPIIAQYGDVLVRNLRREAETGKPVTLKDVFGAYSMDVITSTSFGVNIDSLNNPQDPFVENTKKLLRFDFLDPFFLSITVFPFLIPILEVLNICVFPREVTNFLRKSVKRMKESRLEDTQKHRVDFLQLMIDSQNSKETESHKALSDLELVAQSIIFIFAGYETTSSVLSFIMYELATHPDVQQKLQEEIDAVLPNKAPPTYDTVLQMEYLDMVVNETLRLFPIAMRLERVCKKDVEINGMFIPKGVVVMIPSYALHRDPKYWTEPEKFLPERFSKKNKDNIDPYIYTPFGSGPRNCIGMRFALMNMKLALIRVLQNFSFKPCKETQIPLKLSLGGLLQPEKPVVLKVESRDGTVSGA

Cytochrome P450 2C9 = Cytochrome P450 2C9 (Homo sapiens, UniProt P11712); experiment: Inhibition of human CYP2C9 using diclofenac as substrate after 10 mins by LC-MS/MS analysis; assay type: ADME; settings: human, 10 min
Cytochrome P450 2C9, sequence (P11712 whole entry): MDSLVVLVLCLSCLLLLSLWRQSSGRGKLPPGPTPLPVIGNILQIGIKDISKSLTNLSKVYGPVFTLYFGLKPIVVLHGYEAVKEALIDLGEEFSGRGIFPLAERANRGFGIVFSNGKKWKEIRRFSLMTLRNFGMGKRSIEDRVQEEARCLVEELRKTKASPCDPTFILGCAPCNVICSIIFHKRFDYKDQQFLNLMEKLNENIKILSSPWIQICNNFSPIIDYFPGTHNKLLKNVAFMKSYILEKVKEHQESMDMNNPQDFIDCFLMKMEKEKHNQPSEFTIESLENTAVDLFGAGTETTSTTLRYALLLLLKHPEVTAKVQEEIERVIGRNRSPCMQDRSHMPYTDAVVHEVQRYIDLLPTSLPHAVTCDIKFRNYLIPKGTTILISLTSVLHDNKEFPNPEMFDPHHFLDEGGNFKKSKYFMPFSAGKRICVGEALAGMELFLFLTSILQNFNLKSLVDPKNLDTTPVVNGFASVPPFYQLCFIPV

[8] = molecular target: Voltage-gated inwardly rectifying potassium channel KCNH2 (Homo sapiens, UniProt Q12809); experiment: Inhibition of human ERG expressed in CHOK1 cells by whole cell voltage clamp assay; assay type: cell-based, CHO-K1
Voltage-gated inwardly rectifying potassium channel KCNH2, sequence (Q12809 whole entry): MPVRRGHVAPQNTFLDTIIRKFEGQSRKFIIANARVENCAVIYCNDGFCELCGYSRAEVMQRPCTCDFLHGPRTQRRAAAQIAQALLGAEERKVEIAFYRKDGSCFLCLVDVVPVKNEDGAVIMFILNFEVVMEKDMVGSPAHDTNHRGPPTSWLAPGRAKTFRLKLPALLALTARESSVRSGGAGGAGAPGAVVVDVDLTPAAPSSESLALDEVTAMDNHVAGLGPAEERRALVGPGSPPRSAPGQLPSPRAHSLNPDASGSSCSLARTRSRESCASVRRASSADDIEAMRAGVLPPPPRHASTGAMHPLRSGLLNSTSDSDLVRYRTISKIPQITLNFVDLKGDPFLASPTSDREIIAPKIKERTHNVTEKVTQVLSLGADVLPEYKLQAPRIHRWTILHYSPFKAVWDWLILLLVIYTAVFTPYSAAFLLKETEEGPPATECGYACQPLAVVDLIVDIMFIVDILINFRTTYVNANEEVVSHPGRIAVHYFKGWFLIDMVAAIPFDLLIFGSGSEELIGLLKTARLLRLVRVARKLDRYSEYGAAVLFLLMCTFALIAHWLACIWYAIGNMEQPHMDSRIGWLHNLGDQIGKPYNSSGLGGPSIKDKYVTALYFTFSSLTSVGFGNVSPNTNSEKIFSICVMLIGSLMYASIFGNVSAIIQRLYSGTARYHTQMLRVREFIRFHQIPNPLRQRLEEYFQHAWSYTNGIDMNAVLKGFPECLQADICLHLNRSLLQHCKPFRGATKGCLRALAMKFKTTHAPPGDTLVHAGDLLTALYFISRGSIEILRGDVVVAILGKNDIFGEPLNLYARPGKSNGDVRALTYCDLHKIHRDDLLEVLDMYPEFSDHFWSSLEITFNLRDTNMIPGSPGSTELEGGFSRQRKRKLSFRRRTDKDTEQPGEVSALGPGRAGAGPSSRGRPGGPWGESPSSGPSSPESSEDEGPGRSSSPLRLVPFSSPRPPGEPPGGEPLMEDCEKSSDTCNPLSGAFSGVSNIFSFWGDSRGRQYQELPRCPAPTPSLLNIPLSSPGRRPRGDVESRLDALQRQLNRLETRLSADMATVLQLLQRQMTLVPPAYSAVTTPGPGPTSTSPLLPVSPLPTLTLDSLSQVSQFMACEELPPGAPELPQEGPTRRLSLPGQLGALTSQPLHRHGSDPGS

Plasmodium vivax = experiment: Inhibition of Plasmodium vivax DHODH after 20 mins by 2,6-dichloroindophenol-reduction based assay
Plasmodium berghei = experiment: Inhibition of Plasmodium berghei DHODH after 20 mins by 2,6-dichloroindophenol-reduction based assay

Row | CLhep predicted [6] [mL/min/kg] | CLhep predicted [7] [mL/min/kg] | inhibition (INH) (Cytochrome P450 2D6; human, 10 min) | inhibition (INH) (Cytochrome P450 1A2) | inhibition (INH) (Cytochrome P450 2C19) | inhibition (INH) (Cytochrome P450 3A4) | inhibition (INH) (Cytochrome P450 2C9) | inhibition (Plasmodium vivax) | inhibition (Plasmodium berghei) | pIC50 (Cytochrome P450 2D6) | SMILES | pIC50 [1] | CC50 at 96 h [2] [nM] | pIC50 [3] | pIC50 (Plasmodium falciparum [4]) | pIC50 (Plasmodium falciparum [5]) | inhibition (INH) ([8]; human, cho-k1) | pIC50 [8]
1 |  |  |  |  |  |  |  |  |  |  | CCCc1nc2ccccc2n1-c1ccc(C(=O)NC2CC2)s1 | 4.82 | > 62000 | 6.74 | 6.41 | 6.20 |  | 
2 | > 72 | 4 | Not Active | Not Active | Not Active | Not Active | Not Active | Active | Active |  | COc1cccc2c1nc(C)n2-c1ccc(C(=O)NC2CC2)s1 |  |  | 6.79 | 7.31 | 6.96 | Not Active | 
3 | 43 | 7 |  |  |  |  |  | Active | Active | 7.00 | Cc1nc2cc(OC(F)(F)F)ccc2n1-c1ccc(C(=O)NC2CC2)s1 |  |  | 7.66 | 8.15 | 8.05 |  | > 5.55
4 |  |  |  |  |  |  |  |  |  |  | O=C(NC1CC1)c1ccc(-n2c(C(F)(F)F)nc3ccccc32)s1 | < 4.52 | > 62000 | 6.24 | 6.08 | 5.77 |  | 
